The source made the active and inactive calls. The rule behind the calls is not given here.
Assays:
[1] = molecular target: T1, Protein kinase C beta type (Homo sapiens, UniProt P05771); experiment: Displacement of [3H]PDBu from PKCbeta C1B domain at 10 uM
Summary of the method: (§1)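 Competition for specific [3H]PDBu (20 nM, 16.3 Ci/mmol) binding to C1 peptide (10–40 nM) was tested with a single 10 µM competitor. The buffer was 50 mM Tris-maleate (pH 7.4 at 4 °C) with 50 µg/mL dioleoylphosphatidylserine and 3 mg/mL bovine γ-globulin.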
Target sequence in this assay (P05771 2-671 limits assumed): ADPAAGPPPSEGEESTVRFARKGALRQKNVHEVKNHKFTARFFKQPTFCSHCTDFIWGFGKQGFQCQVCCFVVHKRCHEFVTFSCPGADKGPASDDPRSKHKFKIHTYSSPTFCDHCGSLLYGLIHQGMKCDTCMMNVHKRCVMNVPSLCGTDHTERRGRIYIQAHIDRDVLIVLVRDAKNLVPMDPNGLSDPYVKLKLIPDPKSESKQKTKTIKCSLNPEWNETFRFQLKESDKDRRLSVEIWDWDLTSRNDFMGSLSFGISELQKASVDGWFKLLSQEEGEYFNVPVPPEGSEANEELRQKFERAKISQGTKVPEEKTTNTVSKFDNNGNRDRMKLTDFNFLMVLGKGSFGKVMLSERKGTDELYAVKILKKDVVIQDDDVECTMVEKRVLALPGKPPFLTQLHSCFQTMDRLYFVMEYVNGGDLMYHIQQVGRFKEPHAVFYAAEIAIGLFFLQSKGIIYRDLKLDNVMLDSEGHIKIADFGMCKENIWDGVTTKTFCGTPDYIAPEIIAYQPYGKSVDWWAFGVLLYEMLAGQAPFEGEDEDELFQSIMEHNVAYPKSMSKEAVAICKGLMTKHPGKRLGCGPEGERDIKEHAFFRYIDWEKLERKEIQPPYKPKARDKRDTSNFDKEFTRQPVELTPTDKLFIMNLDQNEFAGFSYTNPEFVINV

[2] = molecular target: T1, Protein kinase C beta type; experiment: Displacement of [3H]PDBu from PKCbeta C1A domain at 10 uM; summary of the method: as §1
Target sequence in this assay (P05771 2-671 limits assumed): as above

[3] = Displacement of [3H]PDBu from PKCdelta C1B P11dfP mutant
Summary of the method: (§2)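 [3H]PDBu (20 nM, 16.3 Ci/mmol) competition binding with synthetic PKC C1 peptides (10–40 nM) in 50 mM Tris-maleate pH 7.4 at 4 °C, with 50 µg/mL phosphatidylserine, 3 mg/mL bovine γ-globulin and varied inhibitor concentrations. IC50 is the concentration giving 50% inhibition of specific binding. Ki derived by the Sharkey–Blumberg method. SD from at least two separate experiments.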

[4] = Selectivity ratio of PKCgamma C1A domain over PKCgamma C1A P11dfP mutant
[5] = Selectivity ratio of PKCdelta C1B domain over PKCdelta C1B P11dfP mutant
[6] = molecular target: T2, Protein kinase C alpha type (Homo sapiens, UniProt P17252); experiment: Displacement of [3H]PDBu from PKCalpha C1A domain; summary of the method: as §2
[7] = molecular target: Protein kinase C delta type (Homo sapiens, UniProt Q05655); experiment: Displacement of [3H]PDBu from PKCdelta C1B domain; summary of the method: as §2
Protein kinase C delta type, sequence (Q05655 whole entry, the tested form may be a part): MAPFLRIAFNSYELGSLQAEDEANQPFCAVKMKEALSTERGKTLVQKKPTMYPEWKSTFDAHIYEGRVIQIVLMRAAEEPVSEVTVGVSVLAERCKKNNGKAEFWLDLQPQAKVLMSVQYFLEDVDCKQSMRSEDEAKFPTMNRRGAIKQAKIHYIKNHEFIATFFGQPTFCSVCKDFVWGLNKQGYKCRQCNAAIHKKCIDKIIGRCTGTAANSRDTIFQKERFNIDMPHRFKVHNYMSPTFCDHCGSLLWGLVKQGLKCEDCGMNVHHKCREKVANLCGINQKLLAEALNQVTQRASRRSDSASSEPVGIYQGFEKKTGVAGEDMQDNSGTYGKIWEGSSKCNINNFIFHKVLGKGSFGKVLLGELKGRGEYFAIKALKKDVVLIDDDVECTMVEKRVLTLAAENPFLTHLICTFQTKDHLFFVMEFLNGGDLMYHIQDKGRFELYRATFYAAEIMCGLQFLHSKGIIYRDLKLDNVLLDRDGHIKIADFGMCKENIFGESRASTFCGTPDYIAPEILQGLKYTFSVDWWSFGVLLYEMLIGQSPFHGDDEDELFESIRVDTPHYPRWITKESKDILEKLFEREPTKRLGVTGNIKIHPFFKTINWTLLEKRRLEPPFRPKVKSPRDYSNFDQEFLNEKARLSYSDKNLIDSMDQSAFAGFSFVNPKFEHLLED

[8] = Displacement of [3H]PDBu from PKCgamma C1A P11dfP mutant; summary of the method: as §2
[9] = molecular target: T3, Protein kinase C gamma type (Homo sapiens, UniProt P05129); experiment: Displacement of [3H]PDBu from PKCgamma C1B domain; summary of the method: as §2
[10] = molecular target: T3, Protein kinase C gamma type; experiment: Displacement of [3H]PDBu from PKCgamma C1A domain; summary of the method: as §2
[11] = molecular target: T1, Protein kinase C beta type; experiment: Displacement of [3H]PDBu from PKCbeta C1A domain; summary of the method: as §2
Target sequence in this assay (P05771 whole entry, the tested form may be a part): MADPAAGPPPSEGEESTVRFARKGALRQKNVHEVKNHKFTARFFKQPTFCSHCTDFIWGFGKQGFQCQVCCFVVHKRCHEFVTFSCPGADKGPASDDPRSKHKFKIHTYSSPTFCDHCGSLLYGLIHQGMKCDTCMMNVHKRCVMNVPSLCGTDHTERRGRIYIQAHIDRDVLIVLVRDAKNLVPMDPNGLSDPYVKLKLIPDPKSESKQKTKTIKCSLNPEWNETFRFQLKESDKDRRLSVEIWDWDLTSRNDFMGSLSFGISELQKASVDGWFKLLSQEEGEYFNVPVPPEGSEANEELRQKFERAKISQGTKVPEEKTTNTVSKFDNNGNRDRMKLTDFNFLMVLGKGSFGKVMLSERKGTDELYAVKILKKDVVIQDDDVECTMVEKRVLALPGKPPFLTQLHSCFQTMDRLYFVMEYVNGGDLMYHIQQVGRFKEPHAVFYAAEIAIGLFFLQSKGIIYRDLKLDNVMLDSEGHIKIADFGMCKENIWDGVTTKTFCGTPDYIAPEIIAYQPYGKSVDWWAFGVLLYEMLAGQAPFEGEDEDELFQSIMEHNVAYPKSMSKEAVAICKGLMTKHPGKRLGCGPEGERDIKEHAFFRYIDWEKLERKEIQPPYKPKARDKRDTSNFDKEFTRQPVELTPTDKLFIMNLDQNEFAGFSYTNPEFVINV

[12] = molecular target: T1, Protein kinase C beta type; experiment: Displacement of [3H]PDBu from PKCbeta C1B domain; summary of the method: as §2
Target sequence in this assay (P05771 whole entry, the tested form may be a part): as above

[13] = molecular target: Protein kinase C eta type (Homo sapiens, UniProt P24723); experiment: Displacement of [3H]PDBu from PKCeta C1B domain
Protein kinase C eta type, sequence (P24723 whole entry, the tested form may be a part): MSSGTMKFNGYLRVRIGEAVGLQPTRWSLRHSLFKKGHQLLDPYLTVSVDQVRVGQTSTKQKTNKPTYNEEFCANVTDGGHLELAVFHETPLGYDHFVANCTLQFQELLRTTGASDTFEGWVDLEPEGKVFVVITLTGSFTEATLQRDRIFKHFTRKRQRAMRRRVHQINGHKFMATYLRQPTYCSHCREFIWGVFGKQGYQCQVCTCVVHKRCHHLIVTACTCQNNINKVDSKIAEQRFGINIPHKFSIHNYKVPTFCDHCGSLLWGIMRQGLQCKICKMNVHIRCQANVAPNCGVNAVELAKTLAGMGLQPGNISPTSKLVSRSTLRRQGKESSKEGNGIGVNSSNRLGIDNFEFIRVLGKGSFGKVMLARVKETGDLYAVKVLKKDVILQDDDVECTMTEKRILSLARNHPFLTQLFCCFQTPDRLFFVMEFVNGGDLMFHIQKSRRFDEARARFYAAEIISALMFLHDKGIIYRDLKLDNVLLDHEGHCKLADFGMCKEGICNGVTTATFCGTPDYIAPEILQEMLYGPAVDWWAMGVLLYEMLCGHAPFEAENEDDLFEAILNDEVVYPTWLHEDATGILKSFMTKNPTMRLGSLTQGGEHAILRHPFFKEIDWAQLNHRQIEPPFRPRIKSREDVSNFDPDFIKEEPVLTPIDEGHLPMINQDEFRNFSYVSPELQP
Summary of the method: (§3)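 Synthetic PKC C1 peptides (10–40 nM; about 3 nM properly folded, estimated from earlier Scatchard Bmax) were incubated with 20 nM [3H]PDBu (16.3 Ci/mmol) in 50 mM Tris-maleate (pH 7.4 at 4 °C). The mix also held 50 µg/mL 1,2-dioleoyl-sn-glycero-3-phospho-L-serine, 3 mg/mL bovine γ-globulin and varied inhibitor. IC50 came from probit analysis and Ki from the Sharkey–Blumberg method.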

[14] = molecular target: Protein kinase C theta type (Homo sapiens, UniProt Q04759); experiment: Displacement of [3H]PDBu from PKCtheta C1B domain; summary of the method: as §3
Protein kinase C theta type, sequence (Q04759 whole entry, the tested form may be a part): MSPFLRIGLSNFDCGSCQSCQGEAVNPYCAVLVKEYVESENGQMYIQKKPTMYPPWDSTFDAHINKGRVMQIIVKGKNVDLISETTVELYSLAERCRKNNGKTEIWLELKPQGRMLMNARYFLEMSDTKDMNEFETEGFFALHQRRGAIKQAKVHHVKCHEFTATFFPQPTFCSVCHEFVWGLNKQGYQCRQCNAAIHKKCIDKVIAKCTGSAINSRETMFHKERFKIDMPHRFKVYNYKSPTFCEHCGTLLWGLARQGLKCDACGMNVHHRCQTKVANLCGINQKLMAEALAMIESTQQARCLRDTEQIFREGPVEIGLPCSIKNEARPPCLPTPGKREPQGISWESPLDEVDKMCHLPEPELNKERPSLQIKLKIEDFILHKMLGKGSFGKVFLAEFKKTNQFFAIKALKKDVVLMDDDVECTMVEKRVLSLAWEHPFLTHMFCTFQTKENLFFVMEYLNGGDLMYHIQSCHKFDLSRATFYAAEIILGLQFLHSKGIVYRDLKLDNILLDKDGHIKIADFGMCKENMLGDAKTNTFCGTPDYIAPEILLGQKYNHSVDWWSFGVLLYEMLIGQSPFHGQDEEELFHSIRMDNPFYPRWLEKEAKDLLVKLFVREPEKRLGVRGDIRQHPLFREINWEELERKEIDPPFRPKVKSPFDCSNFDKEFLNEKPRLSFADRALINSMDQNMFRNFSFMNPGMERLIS

[15] = molecular target: T2, Protein kinase C alpha type; experiment: Displacement of [3H]PDBu from PKCalpha C1B domain; summary of the method: as §2
[16] = molecular target: T4, Protein kinase C epsilon type (Homo sapiens, UniProt Q02156); experiment: Displacement of [3H]PDBu from PKCepsilon C1B domain; summary of the method: as §3
T4 sequence (Q02156 whole entry): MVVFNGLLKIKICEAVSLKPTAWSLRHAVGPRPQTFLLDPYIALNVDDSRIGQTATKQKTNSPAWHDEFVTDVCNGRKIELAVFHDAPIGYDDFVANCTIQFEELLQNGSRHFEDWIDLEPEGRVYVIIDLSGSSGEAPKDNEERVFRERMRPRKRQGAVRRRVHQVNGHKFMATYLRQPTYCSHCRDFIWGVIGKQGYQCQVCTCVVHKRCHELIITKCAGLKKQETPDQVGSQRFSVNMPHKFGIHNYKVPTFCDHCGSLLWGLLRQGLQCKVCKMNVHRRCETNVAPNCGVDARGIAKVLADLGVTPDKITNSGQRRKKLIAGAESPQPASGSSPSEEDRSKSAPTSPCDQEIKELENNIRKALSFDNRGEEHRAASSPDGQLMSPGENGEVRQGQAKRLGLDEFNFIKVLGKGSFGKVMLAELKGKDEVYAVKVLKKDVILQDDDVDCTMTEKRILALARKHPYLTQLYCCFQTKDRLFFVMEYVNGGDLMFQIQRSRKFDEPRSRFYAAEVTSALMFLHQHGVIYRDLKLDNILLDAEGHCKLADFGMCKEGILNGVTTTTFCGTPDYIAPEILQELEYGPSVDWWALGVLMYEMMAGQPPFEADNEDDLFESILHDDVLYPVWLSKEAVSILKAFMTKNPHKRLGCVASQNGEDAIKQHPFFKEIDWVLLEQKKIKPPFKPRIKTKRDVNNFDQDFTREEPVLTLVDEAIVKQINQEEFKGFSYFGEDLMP

Activity [1]	Activity [2]	SMILES	Ki [3]	Ratio Ki [4]	Ratio Ki [5]	Ki [6]	Ki [7]	Ki [8]	Ki [9]	Ki [10]	Ki [11]	Ki [12]	Ki [13]	Ki [14]	Ki [15]	Ki [16]
inactive	inactive	CCCCCCn1cc2c3c(c(Cl)ccc31)N(C)[C@@H](C(C)C)C(=O)N[C@H](CO)CC2														
		CC(C)[C@H]1C(=O)N[C@H](CO)Cc2c[nH]c3cccc(c23)N1C [INDOLACTUM]	130 nM	7.8	11.8	21 nM	11 nM	690 nM	59 nM	89 nM	19 nM					
		CC(C)[C@H]1C(=O)N[C@H](CO)Cc2ccccc2N1C	436 nM	0.8	1.1		410 nM	2500 nM		3100 nM						
		CCCCCCn1cc2c3c(cccc31)N(C)[C@@H](C(C)C)C(=O)N[C@H](CO)C2	3.7 nM	4.7	8	5.8 nM	0.46 nM	71 nM	39 nM	15 nM	9.8 nM	11 nM	0.34 nM	1.4 nM	43 nM	0.47 nM
		CCCCCCn1cc2c3c(cccc31)N(C)[C@@H](C(C)C)C(=O)N[C@H](CO)CC2	120 nM	1.3	8	6700 nM	15 nM	14000 nM	420 nM	11000 nM	9200 nM	440 nM	25 nM	12 nM	> 10000 nM	29 nM
inactive	inactive	CCCCCCn1c(Br)c2c3c(cccc31)N(C)[C@@H](C(C)C)C(=O)N[C@H](CO)CC2														

From ChEMBL document CHEMBL1140701, “Synthesis, conformational analysis, and biological evaluation of 1-hexylindolactam-V10 as a selective activator for novel protein kinase C isozymes” (J Med Chem, 2008)
